Measured values taken from ChEMBL document CHEMBL1148717, “Design, synthesis, and biological evaluation of Plasmodium falciparum lactate dehydrogenase inhibitors” (J Med Chem, 2007).

Key:
Malate dehydrogenase = molecular target: T1, Malate dehydrogenase (Plasmodium falciparum, UniProt Q6VVP7); assay: Inhibition of Plasmodium falciparum MDH
T1 sequence (Q6VVP7 whole entry): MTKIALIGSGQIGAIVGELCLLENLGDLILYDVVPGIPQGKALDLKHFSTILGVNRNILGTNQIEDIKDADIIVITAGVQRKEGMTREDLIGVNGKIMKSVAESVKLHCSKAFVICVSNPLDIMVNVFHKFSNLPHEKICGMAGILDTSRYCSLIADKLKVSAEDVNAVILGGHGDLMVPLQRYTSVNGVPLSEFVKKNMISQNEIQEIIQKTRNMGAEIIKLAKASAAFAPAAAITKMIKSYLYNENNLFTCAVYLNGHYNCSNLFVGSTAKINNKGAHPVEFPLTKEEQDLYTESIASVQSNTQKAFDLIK
Summary of the method: (§1)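 Recombinant P. falciparum LDH and MDH, bovine heart LDH, and porcine heart mitochondrial and cytosolic MDH were each assayed in 50 mM potassium phosphate (pH 7.0) with 200 µM pyruvate. Reactions were started with 250 µM NADH, and the fall in A340 was followed for 5 min at 25 °C. Compounds were first screened at 50 and 100 µg/mL. Those giving over 50% inhibition at 50 µg/mL were retested for IC50.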

Lactate dehydrogenase = Lactate dehydrogenase (Plasmodium falciparum, UniProt Q0PJ46); assay: Inhibition of Plasmodium falciparum LDH; summary of the method: as §1
[1] = molecular target: T2, Malate dehydrogenase, mitochondrial (Sus scrofa, UniProt P00346); assay: Inhibition of pig heart mitochondrial MDH; summary of the method: as §1
T2 sequence (P00346 whole entry): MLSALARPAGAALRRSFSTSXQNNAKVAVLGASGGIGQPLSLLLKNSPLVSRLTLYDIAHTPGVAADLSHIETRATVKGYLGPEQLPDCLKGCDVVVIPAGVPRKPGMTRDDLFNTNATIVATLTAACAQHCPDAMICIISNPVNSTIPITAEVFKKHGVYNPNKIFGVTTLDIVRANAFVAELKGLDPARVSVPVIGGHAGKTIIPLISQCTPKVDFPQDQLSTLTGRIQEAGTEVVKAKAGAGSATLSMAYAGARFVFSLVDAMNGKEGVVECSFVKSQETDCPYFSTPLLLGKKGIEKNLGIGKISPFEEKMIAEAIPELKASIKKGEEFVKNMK

[2] = molecular target: T3, Malate dehydrogenase, cytoplasmic (Sus scrofa, UniProt P11708); assay: Inhibition of pig cytosolic MDH; summary of the method: as §1
T3 sequence (P11708 whole entry): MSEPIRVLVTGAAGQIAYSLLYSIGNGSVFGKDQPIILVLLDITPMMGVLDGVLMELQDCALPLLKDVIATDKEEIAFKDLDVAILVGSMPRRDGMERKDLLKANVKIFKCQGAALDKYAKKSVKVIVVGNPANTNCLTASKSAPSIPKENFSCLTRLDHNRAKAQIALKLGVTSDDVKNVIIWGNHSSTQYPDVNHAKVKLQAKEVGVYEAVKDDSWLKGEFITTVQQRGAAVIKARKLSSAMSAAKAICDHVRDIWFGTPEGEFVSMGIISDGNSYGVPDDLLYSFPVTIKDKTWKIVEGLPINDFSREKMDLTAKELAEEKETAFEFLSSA

[3] = Selectivity for Plasmodium falciparum LDH over bovine heart LDH
[4] = Inhibition of bovine heart LDH; parameters: species or system Bos taurus

Lactate dehydrogenase, sequence (Q0PJ46 whole entry): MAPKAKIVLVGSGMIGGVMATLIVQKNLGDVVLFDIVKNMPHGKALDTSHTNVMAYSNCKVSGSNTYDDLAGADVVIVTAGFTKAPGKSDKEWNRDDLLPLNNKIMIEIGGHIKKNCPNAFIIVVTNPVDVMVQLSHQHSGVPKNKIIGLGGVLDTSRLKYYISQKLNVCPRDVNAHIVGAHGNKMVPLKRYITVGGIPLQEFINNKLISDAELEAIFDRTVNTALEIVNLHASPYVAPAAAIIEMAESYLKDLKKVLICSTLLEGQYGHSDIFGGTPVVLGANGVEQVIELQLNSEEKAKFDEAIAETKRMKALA

SMILES | IC50 (Malate dehydrogenase; read-out: IC50) [µM] | IC50 (Lactate dehydrogenase; read-out: IC50) [µM] | IC50 [1] [µM] | IC50 [2] | Ratio IC50 [3] | IC50 ([4]; read-out: IC50) [µM] | IC50 ([2]; read-out: IC50) [µM] | IC50 [4] | IC50 (Malate dehydrogenase) | IC50 (Lactate dehydrogenase)
COc1ccc(CNC(=O)c2cc(=O)c3c(O)cc(OCCc4ccc(NC(=O)C(=O)O)cc4)cc3o2)cc1 | 6.76 | 3.13 | 2.72 |  | 59 | > 187 | 4.88 |  |  | 
COc1cc(COc2cc(O)c3c(=O)cc(C(=O)O)oc3c2)ccc1NC(=O)C(=O)O | 48.3 | 87.3 | 64 |  |  |  | > 232 |  |  | 
Cc1cc2c(C(C)C)c(O)c(O)c(C=O)c2c(O)c1-c1c(C)cc2c(C(C)C)c(O)c(O)c(C=O)c2c1O [GOSSYPOL] | 2.03 | 2.64 | 2.8 |  |  | 9.54 | 5.8 |  |  | 
NC(=O)C(=O)O [OXAMATE] | > 2000 | 92.5 | > 2000 |  |  |  | > 2000 |  |  | 
N#Cc1cc(CCOc2cc(O)c3c(=O)cc(C(=O)O)oc3c2)ccc1NC(=O)C(=O)O |  |  | 17.1 |  |  |  | 13.6 | Not Active | Not Active | Not Active

Now from value to compound:

IC50 (Malate dehydrogenase; read-out: IC50) [µM] | IC50 (Lactate dehydrogenase; read-out: IC50) [µM] | IC50 [1] [µM] | IC50 [2] | Ratio IC50 [3] | IC50 ([4]; read-out: IC50) [µM] | IC50 ([2]; read-out: IC50) [µM] | IC50 [4] | IC50 (Malate dehydrogenase) | IC50 (Lactate dehydrogenase) | SMILES
> 241 | > 241 | 96.7 | Not Active |  |  |  |  |  |  | O=C(O)C(=O)Nc1ccc(CCOc2cc(O)c3c(=O)cc(C(=O)O)oc3c2)cc1
86.9 | 8.25 | 5.91 |  | 22 | > 179 | 10.9 |  |  |  | COc1ccc(CNC(=O)c2cc(=O)c3c(O)cc(OCCc4ccc(NC(=O)C(=O)O)c(C#N)c4)cc3o2)cc1
2.66 | 1.75 | 0.39 |  |  | 11.4 | 6.31 |  |  |  | COc1ccc(CNC(=O)c2cc(=O)c3c(O)cc(OCCc4ccc(NC(=O)C(=O)O)c(OC)c4)cc3o2)cc1
> 225 | 191 | > 225 | Not Active |  |  |  |  |  |  | COc1cc(CCOc2cc(O)c3c(=O)cc(C(=O)O)oc3c2)ccc1NC(=O)C(=O)O
